Measurements taken from ChEMBL document CHEMBL1681720, “Maintaining potent HTLV-I protease inhibition without the P3-cap moiety in small tetrapeptidic inhibitors” (Bioorg Med Chem Lett, 2011).
pIC50: −log10 of the molar value.

Assays:
[1] = tested on: T1, Protease (Human T-cell leukemia virus type I), Q82134 [L40I]; assay: Inhibition of HTLV-1 protease L40I mutant at 50 nM by fluorimetric assay
T1 sequence (whole entry): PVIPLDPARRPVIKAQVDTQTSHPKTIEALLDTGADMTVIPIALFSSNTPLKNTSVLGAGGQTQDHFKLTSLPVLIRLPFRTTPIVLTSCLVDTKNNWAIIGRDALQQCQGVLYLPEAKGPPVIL
Outline: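 Recombinant L40I-mutant HTLV-I protease, mutation limits autoproteolysis; fluorescent substrate read-out. Test compound at 50 nM, percent inhibition from single determinations.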

[2] = molecular target: Protease (Human immunodeficiency virus 1) (UniProt Q9YQ12); assay: Inhibition of recombinant HIV-1 protease at 50 nM
Sequence of Protease (Human immunodeficiency virus 1) (Q9YQ12 as listed by the source): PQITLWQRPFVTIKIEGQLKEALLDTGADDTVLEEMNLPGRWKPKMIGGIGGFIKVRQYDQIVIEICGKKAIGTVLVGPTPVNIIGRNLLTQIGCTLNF

[3] = molecular target: Protease (Human T-cell leukemia virus type I, UniProt Q82134, L40I); assay: Inhibition of HTLV-1 protease L40I mutant by fluorimetric assay
Outline: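 Recombinant L40I-mutant HTLV-I protease, mutation limits autoproteolysis; fluorescent substrate cleavage. Percent inhibition measured singly at 1, 5, 10, 20, 50 and 100 nM test compound. IC50 read from fitted sigmoid plot, error range from RMSD of the plot.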

Row | SMILES | inhibition [1] | inhibition [2] | pIC50 [3] | INH [2]
1 | CCCC(=O)NC(C(=O)N[C@H](C(=O)N[C@@H](Cc1ccccc1)[C@H](O)C(=O)N1CSC(C)(C)[C@H]1C(=O)NCC(C)(C)C)C(C)(C)C)c1cc(F)c(F)c(F)c1 (stereo in doubt; 19a) [listing 1 of 2 here] | 84% | > 99% |  | 
2 | CCCC(=O)NC(C(=O)N[C@H](C(=O)N[C@@H](Cc1ccccc1)[C@H](O)C(=O)N1CSC(C)(C)[C@H]1C(=O)NCC(C)(C)C)C(C)(C)C)c1cc(F)c(F)c(F)c1 (single isomer, unassigned; enantiomer b) | 20% | 80% |  | 
3 | CCCC(=O)NC(C(=O)N[C@H](C(=O)N[C@@H](Cc1ccccc1)[C@H](O)C(=O)N1CSC(C)(C)[C@H]1C(=O)NCC(C)(C)C)C(C)(C)C)c1cc(F)c(F)c(F)c1 (stereo in doubt; 19b) | 18% | 68% |  | 
4 | CCCC(=O)N[C@H](C(=O)N[C@H](C(=O)N[C@@H](Cc1ccccc1)[C@H](O)C(=O)N1CSC(C)(C)[C@H]1C(=O)NCC(C)(C)C)C(C)(C)C)[C@@H](C)CC | 86% | 95% | 8.21 | 
5 | CC(C)(C)CNC(=O)[C@H]1N(C(=O)[C@@H](O)[C@H](Cc2ccccc2)NC(=O)[C@@H](NC(=O)C2CCCCN2)C(C)(C)C)CSC1(C)C (single isomer, unassigned; enantiomer b) | 11% | 54% |  | 
6 | CC(C)(C)CNC(=O)[C@H]1N(C(=O)[C@@H](O)[C@H](Cc2ccccc2)NC(=O)[C@@H](NC(=O)[C@@H](N)Cc2ccccc2)C(C)(C)C)CSC1(C)C | 28% | > 99% |  | 
7 | CC(C)(C)CNC(=O)[C@H]1N(C(=O)[C@@H](O)[C@H](Cc2ccccc2)NC(=O)[C@@H](NC(=O)[C@H](O)c2ccccc2)C(C)(C)C)CSC1(C)C | 10% | 82% |  | 
8 | CC(C)(C)CNC(=O)[C@H]1N(C(=O)[C@@H](O)[C@H](Cc2ccccc2)NC(=O)[C@@H](NC(=O)C2CCCCN2)C(C)(C)C)CSC1(C)C (stereo in doubt; 14a) | 24% | 93% |  | 
9 | CC(C)(C)CNC(=O)[C@H]1N(C(=O)[C@@H](O)[C@H](Cc2ccccc2)NC(=O)[C@@H](NC(=O)[C@@H](N)C(C)(C)C)C(C)(C)C)CSC1(C)C | 19% | 95% |  | 
10 | CC(C)(C)CNC(=O)[C@H]1N(C(=O)[C@@H](O)[C@H](Cc2ccccc2)NC(=O)[C@@H](NC(=O)[C@@H](O)c2ccccc2)C(C)(C)C)CSC1(C)C | 43% | 92% |  | 
11 | CC(C)(C)CNC(=O)[C@H]1N(C(=O)[C@@H](O)[C@H](Cc2ccccc2)NC(=O)[C@@H](NC(=O)C(C(=O)OCc2ccccc2)c2ccccc2)C(C)(C)C)CSC1(C)C (mixture of isomers) | 26% | 34% |  | 
12 | CC[C@H](C)[C@H](N)C(=O)N[C@H](C(=O)N[C@@H](Cc1ccccc1)[C@H](O)C(=O)N1CSC(C)(C)[C@H]1C(=O)NCC(C)(C)C)C(C)(C)C | 31% | 97% |  | 
13 | CC(C)(C)CNC(=O)[C@H]1N(C(=O)[C@@H](O)[C@H](Cc2ccccc2)NC(=O)[C@@H](NC(=O)[C@@H](N)C2CCCCC2)C(C)(C)C)CSC1(C)C | 65% | 99% | 7.45 | 
14 | CC(C)(C)CNC(=O)[C@H]1N(C(=O)[C@@H](O)[C@H](Cc2ccccc2)NC(=O)[C@@H](NC(=O)C(C)(C)c2ccccc2)C(C)(C)C)CSC1(C)C | 4% | 80% |  | 
15 | CCCC(=O)N[C@H](C(=O)N[C@H](C(=O)N[C@@H](Cc1ccccc1)[C@H](O)C(=O)N1CSC(C)(C)[C@H]1C(=O)NCC(C)(C)C)C(C)(C)C)c1ccccc1 | 93% |  | 8.19 | 99 nM
16 | CC(C)(C)CNC(=O)[C@H]1N(C(=O)[C@@H](O)[C@H](Cc2ccccc2)NC(=O)[C@@H](NC(=O)Cc2ccccc2)C(C)(C)C)CSC1(C)C | 8% | 22% |  | 
17 | CCCC(=O)NC(C(=O)N[C@H](C(=O)N[C@@H](Cc1ccccc1)[C@H](O)C(=O)N1CSC(C)(C)[C@H]1C(=O)NCC(C)(C)C)C(C)(C)C)c1cc(F)c(F)c(F)c1 (stereo in doubt; 20a) [listing 1 of 2 here] |  |  | 7.96 | 
18 | CC(C)(C)CNC(=O)[C@H]1N(C(=O)[C@@H](O)[C@H](Cc2ccccc2)NC(=O)[C@@H](NC(=O)C(=O)c2ccccc2)C(C)(C)C)CSC1(C)C | 33% | 76% |  | 
19 | CCCC(=O)NC(C(=O)N[C@H](C(=O)N[C@@H](Cc1ccccc1)[C@H](O)C(=O)N1CSC(C)(C)[C@H]1C(=O)NCC(C)(C)C)C(C)(C)C)c1cc(F)c(F)c(F)c1 (stereo in doubt; 19a) [listing 2 of 2 here] |  |  | 7.88 | 
20 | CC(C)[C@H](N)C(=O)N[C@H](C(=O)N[C@@H](Cc1ccccc1)[C@H](O)C(=O)N1CSC(C)(C)[C@H]1C(=O)NCC(C)(C)C)C(C)(C)C | 26% | 96% |  | 
21 | CCCC(=O)NC(C(=O)N[C@H](C(=O)N[C@@H](Cc1ccccc1)[C@H](O)C(=O)N1CSC(C)(C)[C@H]1C(=O)NCC(C)(C)C)C(C)(C)C)c1cc(F)c(F)c(F)c1 (stereo in doubt; 20a) [listing 2 of 2 here] | 81% | > 99% |  | 
22 | CC(C)(C)CNC(=O)[C@H]1N(C(=O)[C@@H](O)[C@H](Cc2ccccc2)NC(=O)[C@@H](NC(=O)[C@@H](N)c2ccccc2)C(C)(C)C)CSC1(C)C | 69% | > 99% | 7.43 | 
